This sample holds only a part of the variants without activity.
B1: tRNA (parent)
chain: GUUCCGUUGGCGUAAUGGUAACGCGUCUCCCUCCUAAGGAGAAGACUGCGGGUUCGAGUCCCGUACGGAACG

Variants of: B1
Assay: yeast fitness relative to wild type (ratio to wild type); higher = fitter; tRNA-Arg(CCU), competitive growth, 37 C, YPD
Summary of the method: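 Genotype frequency changes were the basis for Darwinian fitness relative to wild type. The frequencies came from 100-nucleotide paired-end sequencing of gene amplicons from the start population and each end population of pooled yeast strains with tRNA-Arg(CCU) gene variants at the native locus. Competition ran in YPD at 37°C for 24 hours in six replicates, genotypes needed ≥ 100 starting reads, and estimates < 0.5 were set to 0.5.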

| Variant | yeast fitness |
| --- | --- |
| GUUCCGUUGGCGUAAUGGUAACGCGUCUCCCUCCUAAGAAGAAGACUGCGGGUUCGACUCCCGUACGGAACG [G39A G58C] | 0.948 |
| GUUCCGUUGGCGUAAUGGUAACGCGUCUCCCUCCUAAGCGGAAGACUCCGGGUUCGAGUCCCGUACGGAACG [G39C A40G G48C] | ≤ 0.5 |
| GUUCCGUUGGCGUAAUGGUAACGCGUCUCCCUCCUAAUGAGAAGACUGCGGGUUCGAGUCCCGUACGGCACG [G38U A69C] | 0.892 |
| GUUCCGUUGGCGUAAUGGUAACGCGUCUCCCUCCUAAGAAGAAGACUGCGGGUUCGAGUUCAGUACGGAACG [G39A C60U C62A] | 0.505 |
| GUUCCGUUGGCGUAAUGGUAACGCGUCUCCCUCCUAAGCAGACGGCUGCGGGUUCGAGUCCCGUACGGAACG [G39C A43C A45G] | ≤ 0.5 |
| GUUCCGUUGGCGUAAUGGUAACGCGUCUCCCUCCUAAGAAGGAGACUGCGGGUUCGAGACCCGUACGGAACG [G39A A42G U59A] | ≤ 0.5 |
| GUUCCGUUGGCGUAAUGGUAACGCGUCUCCCUCCUAACGAGAAGACUGCGGGCUCGUGUCCCGUACGGAACG [G38C U53C A57U] | ≤ 0.5 |
| GUUCCGUUGGCGUAAUGGUAACGCGUCUCCCUCCUAACGAGAAGACGGCGGGUUCGAGUCCUGUACGGAACG [G38C U47G C62U] | 0.521 |
| GUUCCGUUGGCGUAAUGGUAACGCGUCUCCCUCCUAACGAGAAGACGGCGGGUUCGAGCCCCGUACGGAACG [G38C U47G U59C] | ≤ 0.5 |
| GUUCCGUUGGCGUAAUGGUAACGCGUCUCCCUCCUAAGAAGAAGAUUGCGGGUUCGAGUCCCGUACAGAACG [G39A C46U G67A] | 0.575 |
| GUUCCGUUGGCGUAAUGGUAACGCGUCUCCCUCCUAAGACGAAGACUGCGGGUUCGAGUUCCGUACGUAACG [G39A A40C C60U G68U] | ≤ 0.5 |
| GUUCCGUUGGCGUAAUGGUAACGCGUCUCCCUCCUAAGAAGGAGACUGCGGGUUCGAGUCCCGUACCGAACG [G39A A42G G67C] | ≤ 0.5 |
| GUUCCGUUGGCGUAAUGGUAACGCGUCUCCCUCCUAAGAAGGAGACUGCGGGUUCGAGUCCCGUAUGGAACG [G39A A42G C66U] | ≤ 0.5 |
| GUUCCGUUGGCGUAAUGGUAACGCGUCUCCCUCCUAAGAAGAAGACUGCGGGUUCGAGUUCCGUACGGAACG [G39A C60U] | 0.81 |
| GUUCCGUUGGCGUAAUGGUAACGCGUCUCCCUCCUAAGAAGAAGACUGCGGGUUCGAGUCCCGUACGCAACG [G39A G68C] | 0.806 |
| GUUCCGUUGGCGUAAUGGUAACGCGUCUCCCUCCUAAGAAGAAGACUGCGGGUUCGAGUCCCGUACGAAACG [G39A G68A] | 0.853 |
| GUUCCGUUGGCGUAAUGGUAACGCGUCUCCCUCCUAACGAGAAGACUGCGGGUUCGAGUCCCGAAUGGAACG [G38C U64A C66U] | ≤ 0.5 |
| GUUCCGUUGGCGUAAUGGUAACGCGUCUCCCUCCUAACGAGAAGACUGCGGGUACGAGUCCCGUCCGGAACG [G38C U54A A65C] | 0.567 |
| GUUCCGUUGGCGUAAUGGUAACGCGUCUCCCUCCUAAGAAGAAGACUCCGGGUUCGAGUCACGUACGGAACG [G39A G48C C61A] | ≤ 0.5 |

| Variant | yeast fitness |
| --- | --- |
| GUUCCGUUGGCGUAAUGGUAACGCGUCUCCCUCCUAAGAAGAAGACUGCGGGUUCGAGUCCCGUACCGAACG [G39A G67C] | 0.825 |
| GUUCCGUUGGCGUAAUGGUAACGCGUCUCCCUCCUAACAAGACGACUGCGGGUUCGAGUGCCGUCCGGAACG [G38C G39A A43C C60G A65C] | 0.518 |
| GUUCCGUUGGCGUAAUGGUAACGCGUCUCCCUCCUAACGACAAGACUGCGGGUUCGAGUCCCGUAUGGAACG [G38C G41C C66U] | ≤ 0.5 |
| GUUCCGUUGGCGUAAUGGUAACGCGUCUCCCUCCUAAGCAGACGGCUGCGGGUUCGAGUGCCGUACGGAACG [G39C A43C A45G C60G] | ≤ 0.5 |
| GUUCCGUUGGCGUAAUGGUAACGCGUCUCCCUCCUAAUGAGAAGACUGCGGGUUCGAGUCCCAUACGGAACG [G38U G63A] | 0.743 |
| GUUCCGUUGGCGUAAUGGUAACGCGUCUCCCUCCUAAGAAGAAGACUGCGGGUUCGAGUCCUGUACGGAUCG [G39A C62U A70U] | 0.593 |
| GUUCCGUUGGCGUAAUGGUAACGCGUCUCCCUCCUAAGCAGAGGACUGCGGGUUCGCGUCCCGUACGGAACG [G39C A43G A57C] | ≤ 0.5 |
| GUUCCGUUGGCGUAAUGGUAACGCGUCUCCCUCCUAACGAAAAGACUGCGGGUUUGAGUCCCGUACCGAACG [G38C G41A C55U G67C] | ≤ 0.5 |
| GUUCCGUUGGCGUAAUGGUAACGCGUCUCCCUCCUAACGAGAAGACUGCGGGUUCGAGUCCCGUACAGAACG [G38C G67A] | 0.769 |
| GUUCCGUUGGCGUAAUGGUAACGCGUCUCCCUCCUAACGAGAAGACUGCGGGUUCGAGUCCCGUACUGAACG [G38C G67U] | 0.549 |
| GUUCCGUUGGCGUAAUGGUAACGCGUCUCCCUCCUAAGAAGAAGACUGCGGGUUCGAGUCUAGUACGGAACG [G39A C61U C62A] | 0.558 |
| GUUCCGUUGGCGUAAUGGUAACGCGUCUCCCUCCUAAGAAGAAGACUGCGGGUUCGCGUCCCGUACGGAACG [G39A A57C] | 0.663 |
| GUUCCGUUGGCGUAAUGGUAACGCGUCUCCCUCCUAAGAAGAAGACUGCGGGUUCGAAUCCCGUACGGCACG [G39A G58A A69C] | 0.592 |
| GUUCCGUUGGCGUAAUGGUAACGCGUCUCCCUCCUAACGACAAGACUGCGGGUUCGAGUCUCGUACGGAACG [G38C G41C C61U] | ≤ 0.5 |
| GUUCCGUUGGCGUAAUGGUAACGCGUCUCCCUCCUAACGAGAAAACUGCGGGUUCGAGUCCCGUGCGGAACG [G38C G44A A65G] | ≤ 0.5 |
| GUUCCGUUGGCGUAAUGGUAACGCGUCUCCCUCCUAAGAAGAAGACUGCGGGUUCGAGUCGCGUACGGAACG [G39A C61G] | 0.585 |
| GUUCCGUUGGCGUAAUGGUAACGCGUCUCCCUCCUAAGCUGAAGACUGCGGGUUCGAGUCCCGUCCGGAACG [G39C A40U A65C] | ≤ 0.5 |
| GUUCCGUUGGCGUAAUGGUAACGCGUCUCCCUCCUAACGAGAAGACUGCAGGUUCGAGUCCCGCACGGAACG [G38C G50A U64C] | 0.832 |
| GUUCCGUUGGCGUAAUGGUAACGCGUCUCCCUCCUAAGAAGAAGACAGCGGGUUCGAGUCCCGUACGCAACG [G39A U47A G68C] | 0.597 |
